Experimental data of several laboratories.
Each line is one published result; the experiments were not run side by side.
Target: Mitogen-activated protein kinase kinase kinase 11 (MAP3K11, Homo sapiens, UniProt Q16584)

SMILES	observed	action	technique	tested at	measurement	result
Cc1ccc(NC(=O)c2ccc(CN3CCN(C)CC3)cc2)cc1Nc1nc(-c2cccnc2)cs1	cell-free assay	–	–	0.5 µM	remaining signal	101%
CCc1ccccc1C(=O)Nc1n[nH]c2c(C)c(F)c(C3C(C#N)=C(C)N(C)C(C)=C3C#N)cc12	cell-free assay	–	competition with immobilised ligand	1 µM	remaining binding	88%
N#CCCc1ccc2c(c1)-c1[nH]c3ccc([N+](=O)[O-])cc3c1CC(=O)N2	cell-free assay	–	–	0.5 µM	remaining signal	18.4%
CC/C(=N\NC(=O)NCc1cccc(O)c1)c1ccc(O)c(C)c1O	enzyme activity	inhibitor	–	0.1 µM	inhibition	9.4%
c1cc(CN2CCOCC2)cc(Nc2nccc(NCCc3cnc[nH]3)n2)c1	enzyme activity	inhibitor	radiometric	1 µM	remaining activity	82%
Cc1c(C(=O)O)cc(-c2ccc(C3CCNCC3)cc2)c2ccc(-c3ccc(C(F)(F)F)cc3)cc12	binding	–	competition with immobilised ligand	1 µM	remaining binding	100%
Cc1nn(CC(F)(F)F)cc1Nc1ncc(Br)c(NCc2ccc(S(N)(=O)=O)cc2)n1	enzyme activity	inhibitor	radiometric	1 µM	remaining activity	82%
CC(=O)N1CCC(c2ccc(C(=O)NC(=N)N)cc2C(F)(F)F)CC1	cell-free assay	–	competition with immobilised ligand	1 µM	remaining binding	100%
CNC(=O)c1cc(Oc2ccc(NC(=O)Nc3ccc(Cl)c(C(F)(F)F)c3)cc2)ccn1	cell-free assay	–	–	0.5 µM	remaining signal	98.3%
COc1cc(/C=C/C(=O)CC(=O)/C=C/c2ccc(O)c(OC)c2)ccc1O	enzyme activity	inhibitor	–	1 µM	activity vs control	14%
CN1CCc2cc(Nc3ncc(C4CC4)c(NCCCNC(=O)C4CCC4)n3)ccc2C1	enzyme activity	inhibitor	radiometric	1 µM	remaining activity	44%
O=C(Nc1cnn(-c2csc(C(=O)NC3COC3)c2)c1)Nc1c(F)cccc1Cl	enzyme activity	inhibitor	–	5 µM	remaining activity	84.7%
O=C(NCc1ncc(C(F)(F)F)cc1Cl)c1ccc2c(c1)C1(CCS(=O)(=O)CC1)[C@@H](C1CC1)N2S(=O)(=O)c1ccc(F)cc1	cell-free assay	–	competition with immobilised ligand	1 µM	remaining binding	100%
Cc1nn(CC(F)(F)F)cc1Nc1ncc(Br)c(NCCc2cnc[nH]2)n1	enzyme activity	inhibitor	radiometric	1 µM	remaining activity	60%
Cn1nc(C(=O)NCc2ccc(C(=O)O)cc2)cc1-c1ccc2[nH]ccc2c1	cell-free assay	–	competition with immobilised ligand	0.1 µM	remaining binding	87%
O=C(NCCCNc1nc(Nc2cccc(NC(=O)N3CCCC3)c2)ncc1C1CC1)C1CCC1	enzyme activity	inhibitor	radiometric	1 µM	remaining activity	27%
Nc1ncnc2occ(-c3ccc(NC(=O)Nc4cc(C(F)(F)F)ccc4F)cc3)c12	cell-free assay	inhibitor	–	20 µM	remaining signal	2.9%
COCCOc1nc(-c2ccc(Cl)nc2)nc2c1CN(C(=O)c1ncn3ccccc13)CC2	cell-free assay	–	competition with immobilised ligand	0.1 µM	remaining binding	100%
O=C1NC(=O)c2cc(Nc3ccc(F)cc3)c(Nc3ccc(F)cc3)cc21	cell-free assay	–	–	0.5 µM	remaining signal	98.4%
